HSV augment – increases HSV replication in cells. HSV replication augmentation in cells, fold increase. maximum fold increase. hit rate 0.005% among 220,000. AID 1956; in the data active = maximum fold increase above about 1.5; tested in PC3 cells
b-catenin transl – alters nuclear translocation of beta-catenin in HeLa cells. immunofluorescence imaging. nuclear translocation activity, % at 5 µM. hit rate 0.3% among 190,000;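 active = nuclear translocation activity above 50% at 5 µM, with a well cell count of 50 or more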;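 also: per-cell ratio of nuclear to cytoplasmic median beta-catenin stain intensity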
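Test system: human HeLa cell line; Doses: 5 µM primary, 0.02–20 µM confirmation; Incubation: 24 h compound exposure, 37°C; Detection: beta-catenin immunofluorescence imaging with DAPI; Read-out: beta-catenin nuclear/cytoplasmic ratio, % activation.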
Dynein cargo inh – blocks dynein driven cargo transport along microtubules; 3617.4 mouse cells, GR-EGFP nuclear translocation imaging; test concentration mostly 20 µM; stimulated with dexamethasone, 1 µM; active compounds read low; z-score, hits read low; hit rate 0.47% among 220,000;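 active = plate z-score of nuclear minus cytoplasmic receptor signal below a set negative limit, without overly bright fluorescence or cell loss, cut at about -3.5 in these data, passing the limit was not always enough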;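 also: z-score of nuclear minus cytoplasmic ring GR-EGFP intensity difference per well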
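Buffer or medium: Induction medium lacking tetracycline, stripped serum | Also added: Dexamethasone agonist, 1.0 µM final, for 30 min | Timing: 48 h induction, 1 h compound, 30 min dex at 37 °C | Detection: Formaldehyde fixation, Hoechst nuclear stain, 10x automated fluorescence imaging | Measure: Nuclear versus cytoplasmic GR-EGFP signal, averaged per well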
MT stabilizer – stabilizes microtubules in HeLa cells | HeLa tubulin immunostaining HCS, 24 h; share of cells brighter than vehicle mean+2SD | % tubulin-high responders, % at 10 µM | hit rate 0.83% among 200,000;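 active = plate Z-score above 3 for both tubulin-high and condensed-nucleus cell shares, with cell loss under 80%, at 10 µM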;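 also: anti alpha tubulin signal scored within the nucleus-defined area of each cell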
L major viab – inhibitors of Leishmania major promastigote growth; Leishmania major promastigotes, resazurin fluorescence viability; inhibition, % at 10 µM; hit rate 9% among 200,000; AID 1063; in the data active = inhibition above about 50%;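 also: promastigotes grown with compound for 44 hours at 28 °C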
Each line names hits and unclear results; the compound was inactive in the other large screens. Sampled rows, rich in hits. Any-hit rate of the full collection: about 8.9%.

CC1(C)C(=O)CC[C@]2(C)C3C(=O)C=C4[C@H]5C[C@@](C)(C(=O)O)CC[C@]5(C)CC[C@]4(C)[C@]3(C)CC[C@@H]12 (stereo not given in full)	none (no result: MT stabilizer, L major viab)
CC(C)(C)n1[nH]c2c3c(ccc2c1=O)C(=O)c1ccccc1C3=O	L major viab 95
CCSC1=C(C#N)C2(CCCCC2)C(C#N)=C(N)N1	none
CCCCCCCN1C2=NCCCN2c2ccccc21	L major viab 70
NC(=S)N/N=C/c1cccc(/C=N/NC(N)=S)c1	none (no result: MT stabilizer, L major viab)
O=C(Nc1ccc(NC(=O)c2cccs2)c(Cl)c1)c1ccco1	L major viab 58.8
Cc1ccc(Nc2c([N+](=O)[O-])cc(C(=O)N3CC(=O)Nc4ccccc43)cc2[N+](=O)[O-])c(C)c1	L major viab 88
CCCCN(C)C(=O)C1CCN(CCCc2ccccc2)CC1	L major viab 82 (no result: HSV augment)
COc1ccccc1-c1cc(C(=O)N/N=C/C=C/c2ccccc2[N+](=O)[O-])c2ccccc2n1	HSV augment inconclusive
O=C(CNc1cc(S(=O)(=O)N2CCCC2)ccc1OCC(F)(F)F)Nc1cccc(C(F)(F)F)c1	L major viab 95
Cc1ccc(S(=O)(=O)N2CCC(C(=O)NCc3ccccc3Cl)CC2)cc1	L major viab 73
COc1ccc(NC(=O)C2CC2)cc1-n1cnnn1	none
CC1CCCCN1S(=O)(=O)c1ccccc1[N+](=O)[O-] (stereo not given)	none
Cc1ccc(-c2csc3nc(C)n(N)c(=O)c23)cc1	none
OC(COc1ccc2cc(Br)ccc2c1)CN1CCCC1 (stereo not given)	L major viab 100 (no result: b-catenin transl)
CCOC(=O)c1ccc(NC(=O)N2CCOCC2)cc1	none
Cc1ccc(C(=O)Nc2ccc(C(=O)N/N=C/c3ccncc3)cc2)cc1	none
N#C/C(=C/c1ccc(Br)o1)C(N)=O	none
OC(CN1CCCCC1)CN1CCCCC1	none
O=C(Nc1cccc2nsnc12)c1cccnc1	L major viab 78 (no result: b-catenin transl)
Cc1ccc(NC(=O)Cc2nc(CSc3nnc(-c4ccc5c(c4)OCO5)o3)cs2)cc1	L major viab 87.0
CCn1cc(C(=O)OCC(=O)NCc2ccccc2Cl)c(=O)c2ccc(C)nc21	none
N#C/C(=C\c1ccc(Sc2ccc(Cl)cc2)o1)c1nc2ccccc2[nH]1	HSV augment inconclusive, L major viab 60
COc1ccc(Cl)cc1C(=O)NCC(C)C	none
CCc1ccc(/C=N/N2CCN(c3ccccn3)CC2)cc1	none (no result: MT stabilizer, L major viab)
COC(=O)c1ccc(COC(=O)c2ccc(CO)cc2)o1	L major viab 65.3
NCC(O)COCCC12CC3CC(CC(C3)C1)C2 (stereo not given)	none
CC(=O)Nc1ccc(NC(=O)CSc2ccc3nnc(CCNC(=O)c4ccccc4)n3n2)cc1	none
CCOC(=O)C1(CCOC)CCN(Cc2ccncc2)CC1	none
CC(=O)Nc1ccc(Nc2cc(C)nc3c(-c4ccccc4)c(C)nn23)cc1	L major viab 85
CCCOC(=O)c1c(N)sc2c1CCC2	none
CN(C)c1ncc(C2=C(Cl)C(=O)C(N3CCCC3)=C(Cl)C2=O)s1	none (no result: b-catenin transl)
Oc1ccc(-c2csc(-c3cccnc3)n2)cc1O	none (no result: MT stabilizer, L major viab)
O=[N+]([O-])c1cccc(-n2cccc2/C=N/Nc2nc(N3CCCCC3)nc(N3CCCCC3)n2)c1	none
CCN(CC)S(=O)(=O)c1ccc(NC(=O)c2cc(-c3ccccc3)nc3ccccc23)cc1	none
CCN(CC)C1=CC2=CC(=C(C#N)C#N)CCC2CC1 (stereo not given)	HSV augment inconclusive
O=S(=O)([O-])CCC[n+]1c(SCCCS(=O)(=O)O)sc2ccc(Cl)cc21	none
COc1cc(OC)cc(C(=O)NC(=S)NNC(=O)c2cnccn2)c1	L major viab 100
Cc1cc(N2CCC(C)CC2)nc(-n2nc(C)cc2C)n1	L major viab 97
Clc1ccc(OCCCn2cncn2)cc1Cl	L major viab 100 (no result: HSV augment)
NC(N)=Nc1nc(-c2ccccc2)c2ccccc2n1	L major viab 98.2
COc1cc(/C=N/NC(=O)CC23CC4CC(CC(C4)C2)C3)cc(Br)c1OCC(=O)N(C)C	L major viab 93 (no result: b-catenin transl)
CCOC(=O)c1c(C)[nH]c(C(=O)CSc2nnc(-c3cccs3)n2Cc2ccccc2)c1C	none
CC(OC(=O)c1cc(S(=O)(=O)N(C)c2ccccc2)ccc1Cl)C(=O)Nc1ccc2c(c1)OCCO2 (stereo not given)	L major viab 65
COc1cc(/C=C2\SC(=Nc3ccc(O)cc3)NC2=O)cc(OC)c1O	none (no result: HSV augment)
Cc1cc(N2CCN(C)CC2)nc2ccc(NC(=S)N3CCN(c4ccc(F)cc4)CC3)cc12	L major viab 100
Cc1cccc(Sc2c([N+](=O)[O-])ncn2C)c1	L major viab 93
O=[N+]([O-])c1cccc(CNC2CCCCCC2)c1	L major viab 86.2
O=C(NC1CCCCC1)C(c1ccccc1)N(Cc1ccc2c(c1)OCO2)C(=O)c1cnsn1 (stereo not given)	none
CN(C)S(=O)(=O)c1cccc(NC(=O)CNCc2ccccn2)c1	none (no result: MT stabilizer, L major viab)
CCn1c(SCC(=O)Nc2cc(C)on2)nnc1-c1ccc(S(=O)(=O)N2CCN(C)CC2)cc1	none
O=C(Nc1ccc(Cl)cc1)N(Cc1nc2ccccc2c(=O)[nH]1)Cc1cccs1	L major viab 85
COc1ccc(CCNC(=O)CC(NC(=O)c2ccccc2Cl)c2ccccc2)cc1 (stereo not given)	L major viab 75 (no result: b-catenin transl)
CC(C)(C)N(Cc1ccccc1)C(=O)COC(=O)c1cccc([N+](=O)[O-])c1	none
COc1cc(-c2cc(C(=O)Nc3ccc(N4CCOCC4)cc3)c3ccccc3n2)cc(OC)c1OC	none (no result: MT stabilizer, L major viab)
COC(=O)c1ccc(N2CCCCC2)c(NS(=O)(=O)c2ccc(C)cc2)c1	L major viab 96.7 (no result: HSV augment)
Clc1ccccc1OCCCCN1CCCC1	L major viab 96
Nc1c(S(=O)(=O)c2ccccc2)c2nc3ccccc3nc2n1/N=C/c1cccc(O)c1	L major viab 91
CC(C)(C)C(=O)Nc1ccc(C(=O)OC2CCCCC2)cc1	none
CC(=O)Nc1ccc(Oc2ccc([N+](=O)[O-])cc2Cl)cc1	none
CN(CC(=O)Nc1ccc(S(=O)(=O)N2CCCC2)cc1)Cc1ccc(Cl)cc1	none
CCOC(=O)Cc1csc(NC(=O)Nc2cccc(Cl)c2)n1	none
CN(C1=C(NC(=O)c2ccccc2)C(=O)c2ccccc2C1=O)C1CCS(=O)(=O)C1 (stereo not given)	L major viab 99
CC(C)C(NC(=O)C12CC3CC(CC(C3)C1)C2)C(=O)N/N=C/C1=C(N2CCOCC2)C(=C\c2ccc([N+](=O)[O-])cc2)/CC1 (stereo not given)	L major viab 97
Cc1cc(/C=C2/SC(=S)N(c3cccc(C(F)(F)F)c3)C2=O)c(C)n1-c1cccnc1	HSV augment inconclusive, L major viab 79.7 (no result: b-catenin transl)
C/C=C/c1ccc(OCCCNC2CCCC2)c(OC)c1	L major viab 100
Cc1cc2nn(-c3cccc4ccccc34)nc2cc1N	none
CCOC(=O)Cn1c(=O)oc2cc(S(=O)(=O)Nc3cc(OCC)ccc3OCC)ccc21	L major viab 71
O=C(COc1ccc2ccccc2c1CN1CCOCC1)N1CCc2ccccc21	L major viab 59.7
C=CCN1C(=O)/C(=C2/Sc3ccc(OC)cc3N2C)SC1=Nc1ccc(OC)cc1	none
